Test results: ChEMBL document CHEMBL1671664 (2009)
≈ marks a conversion by molar mass, not a printed value. Calls of active or inactive are those of the source. No cut-off for these calls is given here.

Legend:
[1] = Antimicrobial activity against qnrA-positive Salmonella enterica serovar Mbandaka isolate s2093 harboring ParC QRDR mutant gene by agar dilution method; format: functional, Salmonella enterica subsp. enterica serovar Mbandaka
[2] = Antimicrobial activity against Salmonella enterica serovar Stanley isolate s2043 harboring ParC QRDR mutant gene by agar dilution method; format: functional, Salmonella enterica subsp. enterica serovar Stanley
[3] = Antimicrobial activity against qnrS-positive Salmonella enterica serovar Corvallis isolate s2052 harboring ParC QRDR mutant gene by agar dilution method; format: functional, Salmonella enterica subsp. enterica serovar Corvallis
[4] = Antimicrobial activity against Salmonella enterica serovar Montevideo isolate s2317 harboring ParC QRDR mutant gene by agar dilution method; format: functional, Salmonella enterica subsp. enterica serovar Montevideo
[5] = Antimicrobial activity against Salmonella enterica serovar Corvallis isolate s2064 harboring ParC QRDR mutant gene by agar dilution method; format: functional, Salmonella enterica subsp. enterica serovar Corvallis
[6] = Antimicrobial activity against Salmonella enterica serovar Mbandaka isolate s2159 harboring ParC QRDR mutant gene by agar dilution method; format: functional, Salmonella enterica subsp. enterica serovar Mbandaka
[7] = Antimicrobial activity against qnrS-positive Salmonella enterica serovar Montevideo isolate s2944 harboring ParC QRDR mutant gene by agar dilution method; format: functional, Salmonella enterica subsp. enterica serovar Montevideo
Salmonella typhimurium [8] = assay: Antimicrobial activity against qnrS-positive Salmonella enterica serovar Typhimurium isolate s2425 harboring wild type ParC gene by agar dilution method; format: functional, Salmonella enterica subsp. enterica serovar Typhimurium
[9] = Antimicrobial activity against qnrS-positive Salmonella enterica serovar Montevideo isolate s2209 harboring ParC QRDR mutant gene by agar dilution method; format: functional, Salmonella enterica subsp. enterica serovar Montevideo
[10] = Antimicrobial activity against qnrS-positive Salmonella enterica serovar Virginia isolate s2219 harboring ParC QRDR mutant gene by agar dilution method; format: functional, Salmonella enterica subsp. enterica serovar Virginia
Salmonella typhimurium [11] = assay: Antimicrobial activity against qnrS-positive Salmonella enterica serovar Typhimurium isolate s2705 harboring wild type ParC gene by agar dilution method; format: functional, Salmonella enterica subsp. enterica serovar Typhimurium
[12] = Antimicrobial activity against qnrS-positive Salmonella enterica serovar Stanley isolate s2018 harboring ParC QRDR mutant gene by agar dilution method; format: functional, Salmonella enterica subsp. enterica serovar Stanley
[13] = Antimicrobial activity against qnrS-positive Salmonella enterica serovar Braenderup isolate s2856 harboring ParC QRDR mutant gene by agar dilution method; format: functional, Salmonella enterica subsp. enterica serovar Braenderup
[14] = Antimicrobial activity against qnrS-positive Salmonella enterica serovar Corvallis isolate s2017 harboring ParC QRDR mutant gene by agar dilution method; format: functional, Salmonella enterica subsp. enterica serovar Corvallis
[15] = test system: Salmonella enterica subsp. enterica serovar Montevideo; assay: Drug uptake in qnrS-positive Salmonella enterica serovar Montevideo isolate s2209 harboring ParC QRDR mutant gene in presence of CCCP; format: functional
In short: (§1)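 Cell suspensions preincubated with 100 μM CCCP before substrate addition. Ciprofloxacin accumulation read by fluorescence (ex 311/em 447 nm), Hoechst 33342 by fluorescence (ex 355/[…]), at 10 min. Expressed relative to S. Typhimurium SL1344. Differences tested by Student t test (P < 0.05).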

[16] = test system: Salmonella enterica subsp. enterica serovar Mbandaka; assay: Drug uptake in qnrA-positive Salmonella enterica serovar Mbandaka isolate s2093 harboring ParC QRDR mutant gene in presence of CCCP; format: functional; in short: as §1
Salmonella typhimurium [17] = assay: Antimicrobial activity against Salmonella enterica serovar Typhimurium isolate s2878 harboring wild type ParC gene by agar dilution method; format: functional, Salmonella enterica subsp. enterica serovar Typhimurium
[18] = Antimicrobial activity against Salmonella enterica serovar Braenderup isolate s2906 harboring ParC QRDR mutant gene by agar dilution method; format: functional, Salmonella enterica subsp. enterica serovar Braenderup
Salmonella typhimurium [19] = assay: Antimicrobial activity against Salmonella enterica serovar Typhimurium isolate SL1344 harboring wild type ParC gene by agar dilution method; format: functional, Salmonella enterica subsp. enterica serovar Typhimurium
Escherichia coli [20] = assay: Antimicrobial activity against Escherichia coli DH5[alpha] transformed with Salmonella enterica serovar Corvallis isolate s2017 plasmid encoded qnrS and Parc QRDR Thre57Ser mutant gene by agar dilution method; format: functional
In short: (§2)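 E. coli DH5α transformed by electroporation with qnr-carrying plasmid DNA from donor Salmonella isolates; transformants selected on LB agar with 0.03 μg/ml ciprofloxacin, qnr confirmed by multiplex PCR. MICs to ciprofloxacin and nalidixic acid by agar dilution.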

Escherichia coli [21] = assay: Antimicrobial activity against Escherichia coli DH5[alpha] transformed with Salmonella enterica serovar Montevideo isolate s2209 plasmid encoded qnrS and Parc QRDR Thre57Ser mutant gene by agar dilution method; format: functional; in short: as §2
Escherichia coli [22] = assay: Antimicrobial activity against Escherichia coli DH5[alpha] transformed with Salmonella enterica serovar Virginia isolate s2219 plasmid encoded qnrS and Parc QRDR Thre57Ser mutant gene by agar dilution method; format: functional; in short: as §2
Escherichia coli [23] = assay: Antimicrobial activity against Escherichia coli DH5[alpha] transformed with Salmonella enterica serovar Corvallis isolate s2052 plasmid encoded qnrS and Parc QRDR Thre57Ser mutant gene by agar dilution method; format: functional; in short: as §2
Escherichia coli [24] = assay: Antimicrobial activity against Escherichia coli DH5[alpha] transformed with Salmonella enterica serovar Montevideo isolate s2944 plasmid encoded qnrS and Parc QRDR Thre57Ser mutant gene by agar dilution method; format: functional; in short: as §2
Escherichia coli [25] = assay: Antimicrobial activity against Escherichia coli DH5[alpha] transformed with Salmonella enterica serovar Typhimurium isolate s2705 plasmid encoded qnrS and Parc gene by agar dilution method; format: functional; in short: as §2
Escherichia coli [26] = assay: Antimicrobial activity against Escherichia coli DH5[alpha] transformed with Salmonella enterica serovar Typhimurium isolate s2425 plasmid encoded qnrS and Parc gene by agar dilution method; format: functional; in short: as §2

| Structure (SMILES) | MIC [1] [µg/mL] | MIC [2] [µg/mL] | MIC [3] [µg/mL] | MIC [4] [µg/mL] | MIC [5] [µg/mL] | MIC [6] [µg/mL] | MIC [7] [µg/mL] | MIC (Salmonella typhimurium [8]) [µg/mL] | MIC [9] [µg/mL] | MIC [10] [µg/mL] | MIC (Salmonella typhimurium [11]) [µg/mL] | MIC [12] [µg/mL] | MIC [13] [µg/mL] | MIC [14] [µg/mL] | MIC (Salmonella typhimurium [17]) [µg/mL] | MIC [18] [µg/mL] | MIC (Salmonella typhimurium [19]) [µg/mL] | other results |
| --- | --- | --- | --- | --- | --- | --- | --- | --- | --- | --- | --- | --- | --- | --- | --- | --- | --- | --- |
| COc1c(N2C[C@@H]3CCCN[C@@H]3C2)c(F)cc2c(=O)c(C(=O)O)cn(C3CC3)c12 [MOXIFLOXACIN] | 0.5 (≈ 1.25 µM) | 0.06 (≈ 0.149 µM) | 2 (≈ 4.98 µM) | 0.06 (≈ 0.149 µM) | 0.06 (≈ 0.149 µM) | 0.125 (≈ 0.311 µM) |  |  |  |  |  |  |  |  |  |  |  |  |
| C[C@H]1COc2c(N3CCN(C)CC3)c(F)cc3c(=O)c(C(=O)O)cn1c23.C[C@H]1COc2c(N3CCN(C)CC3)c(F)cc3c(=O)c(C(=O)O)cn1c23.O [LEVOFLOXACIN] | 1 | 0.06 | 0.5 | 0.06 | 0.06 | 0.06 | 1 | 1 | 1 | 1 | 1 | 1 | 1 | 1 |  |  |  |  |
| CCn1cc(C(=O)O)c(=O)c2cc(F)c(N3CCNCC3)cc21 [NORFLOXACIN] | 16 (≈ 50.1 µM) | 0.125 (≈ 0.391 µM) | 1 (≈ 3.13 µM) | 0.125 (≈ 0.391 µM) | 0.06 (≈ 0.188 µM) | 0.125 (≈ 0.391 µM) | 2 (≈ 6.26 µM) | 2 (≈ 6.26 µM) | 2 (≈ 6.26 µM) | 2 (≈ 6.26 µM) | 2 (≈ 6.26 µM) | 2 (≈ 6.26 µM) | 2 (≈ 6.26 µM) | 2 (≈ 6.26 µM) |  |  |  |  |
| CC1COc2c(N3CCN(C)CC3)c(F)cc3c(=O)c(C(=O)O)cn1c23 (stereo unspecified) [OFLOXACIN] | 1 (≈ 2.77 µM) | 0.125 (≈ 0.346 µM) | 1 (≈ 2.77 µM) | 0.125 (≈ 0.346 µM) | 0.03 (≈ 0.083 µM) | 0.125 (≈ 0.346 µM) | 2 (≈ 5.53 µM) | 2 (≈ 5.53 µM) | 2 (≈ 5.53 µM) | 2 (≈ 5.53 µM) | 2 (≈ 5.53 µM) | 2 (≈ 5.53 µM) | 2 (≈ 5.53 µM) | 2 (≈ 5.53 µM) |  |  |  |  |
| O=C(O)c1cn(C2CC2)c2cc(N3CCNCC3)c(F)cc2c1=O [CIPROFLOXACIN] | 4 (≈ 12.1 µM) | 0.015 (≈ 0.0453 µM) | 0.5 (≈ 1.51 µM) | 0.015 (≈ 0.0453 µM) | 0.015 (≈ 0.0453 µM) | 0.008 (≈ 0.0241 µM) | 0.5 (≈ 1.51 µM) | 0.5 (≈ 1.51 µM) | 0.5 (≈ 1.51 µM) | 0.5 (≈ 1.51 µM) | 0.5 (≈ 1.51 µM) | 0.5 (≈ 1.51 µM) | 0.5 (≈ 1.51 µM) | 0.25 (≈ 0.754 µM) | 0.03 (≈ 0.0905 µM) | 0.015 (≈ 0.0453 µM) | 0.06 (≈ 0.181 µM) | Drug uptake [15]: inactive; Drug uptake [16]: inactive |
| CCn1cc(C(=O)O)c(=O)c2ccc(C)nc21 [NALIDIXIC ACID] | 16 (≈ 68.9 µM) | 4 (≈ 17.2 µM) | 16 (≈ 68.9 µM) | 4 (≈ 17.2 µM) | 4 (≈ 17.2 µM) | 4 (≈ 17.2 µM) | 16 (≈ 68.9 µM) | 16 (≈ 68.9 µM) | 32 (≈ 138 µM) | 32 (≈ 138 µM) | 16 (≈ 68.9 µM) | 16 (≈ 68.9 µM) | 16 (≈ 68.9 µM) | 16 (≈ 68.9 µM) | 16 (≈ 68.9 µM) | 4 (≈ 17.2 µM) | 4 (≈ 17.2 µM) | MIC (Escherichia coli [20]): 8 µg/mL (≈ 34.4 µM); MIC (Escherichia coli [21]): 8 µg/mL (≈ 34.4 µM); MIC (Escherichia coli [22]): 8 µg/mL (≈ 34.4 µM); MIC (Escherichia coli [23]): 8 µg/mL (≈ 34.4 µM); MIC (Escherichia coli [24]): 8 µg/mL (≈ 34.4 µM); MIC (Escherichia coli [25]): 8 µg/mL (≈ 34.4 µM); MIC (Escherichia coli [26]): 8 µg/mL (≈ 34.4 µM) |
